Experimental data taken from ChEMBL document CHEMBL4308828, “Fragment Based Optimization of Metabotropic Glutamate Receptor 2 (mGluR2) Positive Allosteric Modulators in the Absence of Structural Information” (J Med Chem, 2018).
≈ marks a conversion by molar mass, not a printed value.

What was measured:
Cytochrome P450 2D6 = Cytochrome P450 2D6 (Homo sapiens, UniProt P10635); test: Inhibition of CYP2D6 (unknown origin); format: ADME
[1] = Intrinsic clearance in human liver microsomes at 2.5 uM; format: ADME, Microsome
How it was run: (§1)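 Liver microsomes (0.5 mg/mL) of human, Wistar rat or NMRI mouse; compound 2.5 μM initial, incubated for various times. Intrinsic clearance (mL/min·g liver) taken as rate of compound consumption under first-order conditions, Clint = Vmax/KM or V/S when S ≪ KM.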

[2] = Intrinsic clearance in NMRI mouse liver microsomes at 2.5 uM; format: ADME, Microsome; how it was run: as §1
[3] = biological target: T1, Nuclear receptor subfamily 1 group I member 2 (Homo sapiens, UniProt O75469); test: Activation of PXR (unknown origin) assessed as CYP induction; format: ADME
T1 sequence (O75469 whole entry): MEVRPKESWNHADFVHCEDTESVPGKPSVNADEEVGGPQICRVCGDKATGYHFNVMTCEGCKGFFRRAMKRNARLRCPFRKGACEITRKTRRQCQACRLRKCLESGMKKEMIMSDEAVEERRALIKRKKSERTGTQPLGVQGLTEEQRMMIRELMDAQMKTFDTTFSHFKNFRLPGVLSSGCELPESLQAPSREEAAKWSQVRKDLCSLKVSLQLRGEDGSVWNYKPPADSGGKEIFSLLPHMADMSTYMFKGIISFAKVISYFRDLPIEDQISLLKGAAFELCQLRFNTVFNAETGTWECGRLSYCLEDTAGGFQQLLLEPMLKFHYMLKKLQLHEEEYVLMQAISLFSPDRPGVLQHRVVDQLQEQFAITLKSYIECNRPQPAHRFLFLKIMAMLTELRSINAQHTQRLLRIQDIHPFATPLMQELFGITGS

Homo sapiens = organism: Homo sapiens; test: Binding affinity to sodium channel site 2 (unknown origin) at 10 uM relative to control
[4] = Drug uptake in mouse brain at 30 mg/kg, po; format: ADME, organism-based; conditions: in vivo, read-out: Drug uptake
How it was run: (§2)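 Mice dosed orally at 30 mg/kg; plasma, brain and unbound plasma concentrations measured.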

[5] = Lipophilicity, log D of the compound at pH 7.4; format: physicochemical; conditions: buffer
[6] = Plasma concentration in mouse at 30 mg/kg, po; format: ADME, organism-based; conditions: in vivo; how it was run: as §2
[7] = Kinetic aqueous solubility of the compound in pH 7.4 solution; format: physicochemical; conditions: aqueous pH 7.4 solution, read-out: Kinetic_solubility
[8] = Unbound plasma concentration in mouse at 30 mg/kg, po; format: ADME, organism-based; conditions: in vivo; how it was run: as §2
Mus musculus [9] = test: Antipsychotic activity in ip dosed ddY mouse assessed as inhibition of PCP-induced hyperlocomotion pretreated followed by PCP addition measured after 60 mins by passive infrared sensor method; format: functional
How it was run: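 Male ddY mice, 6 weeks old, acclimated 60 min in test cage, dosed i.p., then immediately PCP 2.5 mg/kg s.c.; locomotor activity recorded 60 min by passive infrared sensor system; ED50 reported.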

[10] = biological target: T2, Androgen receptor (Homo sapiens) (UniProt P10275); test: Binding affinity to AR (unknown origin) at 10 uM relative to control
T2 sequence (whole entry): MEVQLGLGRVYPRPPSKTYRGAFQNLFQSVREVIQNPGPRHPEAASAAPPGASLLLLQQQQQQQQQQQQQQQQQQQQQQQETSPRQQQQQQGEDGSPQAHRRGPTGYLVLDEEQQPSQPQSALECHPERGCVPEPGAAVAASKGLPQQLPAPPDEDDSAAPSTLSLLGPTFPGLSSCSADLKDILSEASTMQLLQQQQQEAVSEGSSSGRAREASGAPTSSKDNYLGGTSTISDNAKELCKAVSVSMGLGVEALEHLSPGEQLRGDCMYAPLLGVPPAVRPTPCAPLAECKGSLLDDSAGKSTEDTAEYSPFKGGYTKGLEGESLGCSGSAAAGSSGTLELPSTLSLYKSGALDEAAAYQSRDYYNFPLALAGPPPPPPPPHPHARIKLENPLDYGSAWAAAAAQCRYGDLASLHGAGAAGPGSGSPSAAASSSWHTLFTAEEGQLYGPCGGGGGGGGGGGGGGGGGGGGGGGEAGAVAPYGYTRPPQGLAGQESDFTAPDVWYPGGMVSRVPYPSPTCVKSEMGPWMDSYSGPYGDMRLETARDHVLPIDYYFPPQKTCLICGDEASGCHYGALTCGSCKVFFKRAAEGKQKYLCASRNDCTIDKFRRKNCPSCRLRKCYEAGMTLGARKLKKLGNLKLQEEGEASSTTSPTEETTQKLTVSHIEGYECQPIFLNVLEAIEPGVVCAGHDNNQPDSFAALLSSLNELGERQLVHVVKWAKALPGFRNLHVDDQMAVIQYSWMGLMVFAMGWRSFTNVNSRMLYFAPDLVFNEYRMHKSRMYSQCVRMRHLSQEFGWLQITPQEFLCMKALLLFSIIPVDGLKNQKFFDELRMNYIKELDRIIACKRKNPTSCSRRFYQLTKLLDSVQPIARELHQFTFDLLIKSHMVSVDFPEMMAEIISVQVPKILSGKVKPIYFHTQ

[11] = Intrinsic clearance in Wistar rat liver microsomes at 2.5 uM; format: ADME, Microsome; how it was run: as §1
Cytochrome P450 2C9 = Cytochrome P450 2C9 (Homo sapiens, UniProt P11712); test: Inhibition of CYP2C9 (unknown origin); format: ADME
[12] = Protein binding in rat plasma; format: ADME, cell-free; conditions: read-out: PPB (converted)
Cytochrome P450 1A2 = biological target: T3, Cytochrome P450 1A2 (Homo sapiens, UniProt P05177); test: Inhibition of CYP1A2 (unknown origin); format: ADME
T3 sequence (P05177 whole entry): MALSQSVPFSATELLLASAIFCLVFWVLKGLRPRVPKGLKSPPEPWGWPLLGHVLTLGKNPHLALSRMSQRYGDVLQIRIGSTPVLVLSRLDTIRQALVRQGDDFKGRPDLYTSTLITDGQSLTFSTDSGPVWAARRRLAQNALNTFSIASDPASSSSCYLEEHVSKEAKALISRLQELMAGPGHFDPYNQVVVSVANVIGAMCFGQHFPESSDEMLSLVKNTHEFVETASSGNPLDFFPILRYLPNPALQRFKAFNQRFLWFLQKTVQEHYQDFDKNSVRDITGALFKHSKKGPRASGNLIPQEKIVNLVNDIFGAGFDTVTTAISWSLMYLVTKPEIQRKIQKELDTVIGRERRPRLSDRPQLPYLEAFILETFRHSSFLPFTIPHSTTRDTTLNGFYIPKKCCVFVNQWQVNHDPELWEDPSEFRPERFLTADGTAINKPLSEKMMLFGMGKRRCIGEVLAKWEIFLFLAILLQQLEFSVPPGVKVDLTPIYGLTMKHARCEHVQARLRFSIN

[13] = biological target: Metabotropic glutamate receptor 2 (Homo sapiens, UniProt Q14416); test: Positive allosteric modulation of human mGluR2 expressed in human Chem1 cells assessed as increase in glutamate-induced intracellular calcium influx preincubated for 30 mins followed by glutamate addition by calcium-5 dye based fluorometric assay; format: functional, cell-based
How it was run: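 Chem-1 cells stably expressing human mGlu2, 30000 cells/well, overnight at 37 °C. Loaded with Calcium 5 dye (30 min, 37 °C) in buffer with GPT/pyruvate, washed, then compound or vehicle 30 min at 37 °C. Glutamate at EC5-EC20 added after 20 s baseline; fluorescence 485/525 nm read 40 s. ΔF/F from multiple wells; sigmoid fits give EC50, three independent experiments. Final DMSO 1%.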

Cytochrome P450 3A4 = Cytochrome P450 3A4 (Homo sapiens, UniProt P08684); test: Inhibition of CYP3A4 (unknown origin); format: ADME
[14] = Protein binding in mouse plasma; format: ADME, cell-free; conditions: read-out: PPB (converted)
Mus musculus [15] = test: Inhibition of DOI-induced head twitches in ip dosed ddY mouse pretreated for 20 mins followed by DOI addition measured after 8 mins; format: functional
How it was run: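 Male ddY mice, 6 weeks old, dosed i.p. 20 min before DOI 0.75 mg/kg s.c.; head twitches counted in transparent cylinder from 10 to 18 min after DOI.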

Chain of Cytochrome P450 2C9 (P11712 whole entry): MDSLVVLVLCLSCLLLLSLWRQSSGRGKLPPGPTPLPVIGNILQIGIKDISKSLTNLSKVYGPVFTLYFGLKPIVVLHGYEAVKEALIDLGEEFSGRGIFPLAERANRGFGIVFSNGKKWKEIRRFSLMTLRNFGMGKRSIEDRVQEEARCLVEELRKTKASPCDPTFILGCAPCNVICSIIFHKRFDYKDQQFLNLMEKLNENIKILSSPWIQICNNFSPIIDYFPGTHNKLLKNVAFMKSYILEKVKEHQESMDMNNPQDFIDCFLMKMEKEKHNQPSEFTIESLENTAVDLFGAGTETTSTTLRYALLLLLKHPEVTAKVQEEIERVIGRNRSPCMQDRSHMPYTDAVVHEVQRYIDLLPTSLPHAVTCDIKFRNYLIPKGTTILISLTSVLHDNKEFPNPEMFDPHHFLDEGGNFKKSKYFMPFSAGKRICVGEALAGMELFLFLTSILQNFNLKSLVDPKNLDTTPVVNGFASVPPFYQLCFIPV
Chain of Cytochrome P450 2D6 (P10635 whole entry): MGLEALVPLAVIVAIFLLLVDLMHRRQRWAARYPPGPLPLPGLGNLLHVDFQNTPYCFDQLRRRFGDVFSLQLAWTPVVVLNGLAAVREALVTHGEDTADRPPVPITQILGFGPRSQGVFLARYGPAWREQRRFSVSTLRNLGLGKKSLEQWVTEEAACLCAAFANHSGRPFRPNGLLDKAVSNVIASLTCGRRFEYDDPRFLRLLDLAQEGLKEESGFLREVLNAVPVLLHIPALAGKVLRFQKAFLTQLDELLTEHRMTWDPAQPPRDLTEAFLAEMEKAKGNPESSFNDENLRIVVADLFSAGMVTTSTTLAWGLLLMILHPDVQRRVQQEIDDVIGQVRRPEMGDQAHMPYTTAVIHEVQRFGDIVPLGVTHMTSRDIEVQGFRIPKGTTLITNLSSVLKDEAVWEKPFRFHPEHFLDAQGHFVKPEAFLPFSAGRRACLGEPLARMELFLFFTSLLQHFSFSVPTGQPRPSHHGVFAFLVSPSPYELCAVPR
Chain of Metabotropic glutamate receptor 2 (Q14416 whole entry): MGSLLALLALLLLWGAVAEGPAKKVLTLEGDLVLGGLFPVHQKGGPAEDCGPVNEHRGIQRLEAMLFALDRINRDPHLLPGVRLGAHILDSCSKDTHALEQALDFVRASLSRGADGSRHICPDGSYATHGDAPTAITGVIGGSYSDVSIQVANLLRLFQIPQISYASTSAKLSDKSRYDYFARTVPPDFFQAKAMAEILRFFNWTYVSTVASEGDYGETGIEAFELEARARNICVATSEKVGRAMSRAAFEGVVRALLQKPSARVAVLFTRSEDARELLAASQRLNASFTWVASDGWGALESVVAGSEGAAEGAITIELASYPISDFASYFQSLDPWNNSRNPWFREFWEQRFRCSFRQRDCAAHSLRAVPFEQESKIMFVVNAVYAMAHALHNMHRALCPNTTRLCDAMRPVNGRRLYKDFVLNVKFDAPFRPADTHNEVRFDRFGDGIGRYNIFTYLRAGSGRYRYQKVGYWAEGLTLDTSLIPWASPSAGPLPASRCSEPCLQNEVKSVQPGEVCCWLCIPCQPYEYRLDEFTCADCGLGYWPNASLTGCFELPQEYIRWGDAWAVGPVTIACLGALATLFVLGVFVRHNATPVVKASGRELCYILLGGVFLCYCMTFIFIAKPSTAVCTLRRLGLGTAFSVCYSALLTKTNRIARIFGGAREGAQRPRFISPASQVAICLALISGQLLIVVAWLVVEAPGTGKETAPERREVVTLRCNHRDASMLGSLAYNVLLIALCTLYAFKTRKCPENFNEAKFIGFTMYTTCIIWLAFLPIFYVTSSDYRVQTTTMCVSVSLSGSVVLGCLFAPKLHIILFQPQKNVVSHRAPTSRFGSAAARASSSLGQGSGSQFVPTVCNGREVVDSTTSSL
Chain of Cytochrome P450 3A4 (P08684 whole entry): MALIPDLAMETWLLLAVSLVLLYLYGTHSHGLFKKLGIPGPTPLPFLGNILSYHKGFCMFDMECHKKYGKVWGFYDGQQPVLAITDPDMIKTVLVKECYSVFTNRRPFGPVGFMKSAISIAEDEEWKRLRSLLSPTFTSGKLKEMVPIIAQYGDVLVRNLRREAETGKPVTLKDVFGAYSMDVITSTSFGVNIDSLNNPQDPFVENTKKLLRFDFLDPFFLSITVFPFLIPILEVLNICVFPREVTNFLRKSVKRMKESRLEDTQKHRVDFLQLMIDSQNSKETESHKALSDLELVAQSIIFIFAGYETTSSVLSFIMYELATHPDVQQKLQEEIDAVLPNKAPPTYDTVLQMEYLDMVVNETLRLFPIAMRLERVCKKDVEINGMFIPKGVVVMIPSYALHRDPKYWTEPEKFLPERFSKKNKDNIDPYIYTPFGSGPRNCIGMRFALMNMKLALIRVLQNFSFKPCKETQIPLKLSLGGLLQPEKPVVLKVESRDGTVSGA

Row | Structure (SMILES) | IC50 (Cytochrome P450 2D6) | Intrinsic clearance [1] | Intrinsic clearance [2] | MEC [3] | Activity (Homo sapiens) | concentration [4] | logD [5] | concentration [6] | solubility kinetic [7] | Cp(f) [8] | ED50 (Mus musculus [9]) | Activity [10] | Intrinsic clearance [11] | IC50 (Cytochrome P450 2C9) | fraction unbound [12] | IC50 (Cytochrome P450 1A2) | EC50 [13] | IC50 (Cytochrome P450 3A4) | fraction unbound [14] | ED50 (Mus musculus [15])
1 | Fc1cc(Cl)ccc1-c1ccc(Cn2nnc3ccccc32)cn1 | > 10 µM | 0.01 mL/min/g | 3.4 mL/min/g | 7.7 µM | 50% | 1400 nM | 5.48 | 2000 nM | 3 µg/mL (≈ 8.86 µM) | 15 nM | > 100 mg/kg | 77% | 0.8 mL/min/g | 6.6 µM | 0.006 | > 10 µM | 0.05 µM | > 10 µM | 0.008 | –
2 | FC(F)(F)c1cccc2c1nnn2CC1CC1 | > 10 µM | 0.3 mL/min/g | 1.4 mL/min/g | 7 µM | – | 13100 nM | 3.08 | 12100 nM | 409 µg/mL (≈ 1700 µM) | 1750 nM | 57.6 mg/kg | – | 0.3 mL/min/g | > 10 µM | 0.1 | > 10 µM | 0.148 µM | > 10 µM | 0.145 | 29.7 mg/kg
